# Rev-erbA mod: modulators of human Rev-erb alpha DNA binding; P20393; Rev-erbα–FITC-DNA binding, fluorescence polarization, 90 min; activity, % at 10 µM; 370,000 compounds, 0.79% hits; AID 1259318;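 active means activity above about 14%, limit read from the data; passing the limit was not always enough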
# Rin1-Abl PPI inh: human Rin1-Abl interaction inhibition. 360,000 compounds, 0.4% hits. inhibition, % at 7.35 µM. TR-FRET Rin1/Abl binding, biochemical. P00519+Q13671; in the data active means inhibition above about 5%, passing the limit was not always enough
# PG9 binder: binds the HIV-1 gp120 antibody PG9; TR-FRET gp120-PG9 antibody binding; inhibition, % at 6.7 µM; 360,000 compounds, 0.43% hits; AID 624416; in the data active means inhibition above about 8.5%
# Tb MetRS inh: Trypanosoma brucei MetRS inhibition. AID 624268. 360,000 compounds, 0.4% hits. inhibition, % at 11.9 µM. purified T. brucei MetRS, ATP depletion, Kinase-Glo luminescence;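 active means inhibition above a per-plate cutoff of the control wells' mean inhibition plus 3 SD, cut at about 5.5% in these data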
#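 technique = Kinase-Glo luminescence, ATP depletion format | system = purified MetRS (methionyl-tRNA synthetase) enzyme from Trypanosoma brucei | timing = 15 min preincubation, 2 h reaction, all 25 °C | evaluation = percent inhibition versus plate control medians | dosing = single dose, 11.9 µM final nominal, 0.9% final DMSO | also added = substrates ATP, L-methionine and bulk Escherichia coli tRNA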
# Rin1-Abl confirm: Rin1-Abl interaction inhibition confirmation; shares compounds with Rin1-Abl PPI inh; TR-FRET Rin1-Abl binding, purified proteins; inhibition, % at 7.35 µM; 1,300 compounds, 49% hits; AID 602124
# GFP quench: counter-screen for Rin1-Abl inhibitors: GFP fluorescence quenchers; AID 602125; inhibitors/quenchers counterscreen; 1,300 compounds, 8.5% hits; inhibition, % at 6.75 µM; shares compounds with Rin1-Abl PPI inh;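 further: ABL1-eGFP fusion protein alone without its partner RIN1-SBP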
# A number is an active result; i = inactive; nt = not tested or not shown. Rows were chosen to be rich in hits. Some 1.8% of all compounds tested hit in one or more screens of this group. Unless noted, no stated cut-off is given here; in the data, active means inhibition above about 6.5%; inactive means the rest.
SMILES,Rev-erbA mod,Rin1-Abl PPI inh,PG9 binder,Tb MetRS inh,others
CCN(CC(=O)Nc1c(F)cccc1F)C(=O)c1ccc2c(c1)NC(=O)C(C)S2 (configuration not stated),i,i,i,i,
COc1cccc(CNC(=O)CSc2nnc3c(n2)[nH]c2ccc(F)cc23)c1,i,i,i,i,
CCOC(=O)CC1CCCCN1C(=O)CCCn1nnnc1CN1CCC(C)CC1 (configuration not stated),i,i,i,i,
Clc1ccc(-n2c(SCc3nc4ccccc4[nH]3)nnc2-c2ccncc2)cc1,i,i,i,6.7,
O=C(c1ccccc1)N(CCN1CCOCC1)C1(C(=O)Nc2ccccc2)CCCCC1,i,8.5,i,i,Rin1-Abl confirm=i;GFP quench=i
O=C(CSc1nnc(-c2ccccc2)o1)c1ccc2c(c1)OCCO2,i,i,i,i,
C[C@H](O)[C@@H]1CN2CCc3c([nH]c4cccc(-c5ccccc5)c34)[C@@H]2C[C@@H]1N(C)C(=O)C1CCCCC1,i,nt,nt,nt,
CN(C)CCNc1ncnc2c1sc1nc(N3CCCC3)c3c(c12)CC(C)(C)OC3,i,7.2,i,i,Rin1-Abl confirm=10;GFP quench=i
C#CCOCCOCCOCCNc1nc(N2CCN(C(=O)CCCCCCCCCCNC(=O)Cn3cc(C[C@@H](C)O)nn3)CC2)nc(N2CCN(C(=O)CCCCCCCCCCNC(=O)[C@@H](CCSC)n3cc(CCO)nn3)CC2)n1,nt,17,nt,i,Rin1-Abl confirm=16;GFP quench=i
FC(F)(F)c1cnc(NNC(=S)Nc2ccccc2Cl)c(Cl)c1,i,5.7,i,i,Rin1-Abl confirm=i;GFP quench=i
Cc1c(N=NC2=C(O)CC(C)(C)CC2=O)c(=O)n(-c2ccccc2)n1C,i,10,i,i,Rin1-Abl confirm=i;GFP quench=i
C[C@H](CO)N1C[C@H](C)[C@@H](CN(C)Cc2ccc(-c3ccccc3)cc2)Oc2c(NS(=O)(=O)c3cccs3)cccc2C1=O,i,16,i,i,Rin1-Abl confirm=16;GFP quench=i
O=C(NCc1ccccn1)c1[nH]c(C(F)(F)F)nc1-c1ccccc1,i,i,i,i,
COc1ccc(NC(=O)C2CCCN(c3ncnc4onc(-c5ccc(F)cc5)c34)C2)cc1 (configuration not stated),i,9.2,i,i,Rin1-Abl confirm=i;GFP quench=i
C#CCOCCOCCOCCNc1nc(N2CCN(C(=O)CCCCCCCCCCNC(=O)Cn3cc(CCCCCN)nn3)CC2)nc(N2CCN(C(=O)CCCCCCCCCCNC(=O)Cn3cc(C[C@@H](C)O)nn3)CC2)n1,nt,19,nt,i,Rin1-Abl confirm=12;GFP quench=i
C[C@@H]1CN([C@@H](C)CO)S(=O)(=O)c2ccc(Br)cc2O[C@@H]1CN(C)C(=O)c1ccncc1,i,i,i,i,
COC(=O)c1cc(=O)nc(NN=C(C)C)s1,i,nt,i,nt,
CCOC(CCn1c(SCC(=O)Nc2cc(C)on2)nc2ccccc2c1=O)OCC,i,9.4,i,i,Rin1-Abl confirm=i;GFP quench=i
NCC1CC2c3ccccc3C1c1ccccc12 (configuration not stated),i,i,i,i,
CN=C1S/C(=C/c2cc(C)n(-c3ccc(Cl)cc3F)c2C)C(=O)N1C,i,nt,nt,nt,
Cc1cc(C)cc(NC(=O)CSc2nc3ccncc3[nH]2)c1,i,i,i,i,
O=C(O)c1ccc2nc(-c3ccco3)c(-c3ccco3)nc2c1,i,14,i,i,Rin1-Abl confirm=i;GFP quench=i
COCCCn1c(SCC(=O)Nc2ccc(C(C)=O)cc2)nc2ccccc2c1=O,i,10,i,i,Rin1-Abl confirm=7.4;GFP quench=i
O=C(OCc1nc2ccccc2[nH]1)C12CC3CC(CC(C3)C1)C2,i,i,i,47.2,
CCOc1ccc(OCCC(=O)N2CCN(S(=O)(=O)c3ccc(OCC)cc3)CC2)cc1,i,i,i,i,
COc1cccc(-n2c(O)c(C=NCc3ccccn3)c3ccccc3c2=O)c1,i,i,i,i,
CCCCCCCCCC(=O)OCCN1CCN(CCCN2c3ccccc3Sc3ccc(C(F)(F)F)cc32)CC1,i,nt,nt,nt,

# Compound activity from PubChem BioAssay.
